Compound activity as filed in PubChem.
Apaf-1 act: activates human Apaf-1 apoptosome. 0.31% of 330,000 active. Apaf-1 apoptosome caspase-3 activation, DEVD-Rh110 fluorescence; active compounds read low. activity change, negative = activation, % at 20 µM;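 active means activity change at or below -40% at 20 µM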
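Material: biochemical Apaf-1 apoptosome reconstitution; Medium: 20 mM HEPES buffer, pH 7.5, containing CHAPS and BSA; Reagent: dATP, cytochrome c, and (Z-DEVD)2-Rh110 caspase-3 substrate; Times: 30 min preincubation, 50 min reaction, room temperature; Signal: Rh110 fluorescence, excitation 480 nm, emission 540 nm; Measure: Caspase-3 activity via Apaf-1.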
Rh110 interf act: counter-screen for Apaf-1 activators: fluorescence interference; shares compounds with Apaf-1 act; Rh110 fluorescence interference, quenched caspase reaction, Ex480/Em540; fluorescence interference (activity change), % at 20 µM, hits read low; 980 tested, under 10 active; AID 504616;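 active means mean activity change at or below -40% when tested at 20 µM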
Apaf-1 act conf: confirmation of human Apaf-1 activators; shares compounds with Apaf-1 act; reconstituted apoptosome caspase-3 activity, DEVD-Rh110 fluorescence; active compounds read low; activity change, negative = activation, % at 20 µM; 5% of 980 active;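 active means mean activity change at or below -40%, meaning activation of 40% or more, at 20 µM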
Fluor interf act: Apaf-1 activator counter-screen fluorescence artifact; shares compounds with Apaf-1 act; 55 tested, under 10 active; fluorescence interference counterscreen, Apaf-1 activator assay; EC50, µM; AID 588592; call rule not given here
* marks the source's active call; other numbers are inactive results; . = not tested or not shown. A selection follows.

SMILES	Apaf-1 act	Rh110 interf act	Apaf-1 act conf	others
N#Cc1ccccc1NC(=O)CN1CCN(Cc2ccccc2)CC1	-41.6*	19.1	10.9
C#CCOCCOCCOCCNc1nc(N2CCN(C(=O)CCCCCCCCCCNC(=O)Cn3cc(CCCCCN)nn3)CC2)nc(N2CCN(C(=O)CCCCCCCCCCNC(=O)[C@H]([C@@H](C)CC)n3cc(CCCCN=C(N)N)nn3)CC2)n1	85.4	.	.
COc1ccc2c(c1)Cc1sc(NC(=O)c3ccccc3)nc1-2	83.5	.	.
O=C1CCN2C=Nc3cccc4ccc1c2c34	43.5	.	.
Cc1ccc(NC(=O)C2CCCN2C(=O)NC2CCCCC2)cc1C (stereo unspecified)	-120.5*	13.0	9.5
O=C(Nc1ncccn1)c1cccc(F)c1	-47.9*	0.9	9.6
C[C@H](CO)N1C[C@H](C)[C@@H](CN(C)Cc2ccc(Cl)c(Cl)c2)Oc2c(NC(=O)Cc3ccccc3)cccc2C1=O	43.6	.	.
CCCCCCSc1ccc(-c2nc3cnccn3c2NCCCC)cc1	55.9	.	.
CC(=O)[C@H]1[C@H](c2cccc(Cl)c2)C(C#N)(C#N)[C@@H]2c3ccccc3C=CN21	55.9	.	.
Clc1ccccc1OCc1nn2c(-c3ccncc3)nnc2s1	40.6	.	.
CN(c1ccccc1)S(=O)(=O)c1cccc(C(=O)NCc2ccccc2CN2CCCC2)c1	52.0	.	.
CN(C)c1cccc2c1c(NC(=O)c1ccc(F)cc1)nn2C	91.9	.	.
COc1ccc(/C=C2/C(=O)N(c3ccccc3)N=C2C)cc1OC	95.5	.	.
CCc1cc2c(nc1CC)CCN(CC/C(C)=N/OC[C@H]1O[C@H](c3ccccc3)C=C[C@@H]1Oc1ccc(OC)cc1)C2	43.4	.	.
CCN(C(=O)c1coc(=O)c(Br)c1)c1ccc2c(c1)OCO2	59.3	.	.
CC1(C(=O)O)Oc2cccnc2NC1=O (stereo unspecified)	-221.4*	-3.1	7.2
CCN1CCN(c2ccc(S(=O)(=O)N3CCOCC3)cc2NC(=O)CC(C)C)CC1	50.1	.	.
Cc1ccc(-n2nc3ccc(N)cc3n2)cc1	82.3	.	.
COc1ccc(-n2nc(C(=O)NCC(=O)NC3CCCC(C)C3C)c3ccccc3c2=O)cc1 (stereo unspecified)	51.2	.	.
O=S(=O)(c1cccc2cccnc12)N1CCCCC1	-43.7*	.	.
O=C(c1ccc(Cl)c(S(=O)(=O)N2CCCCCC2)c1)N1CCCC(C(F)(F)F)C1 (stereo unspecified)	59.6	.	.
COC(=O)CCC(=O)OC1(C)C(=O)C2=CN(CCCCO)C(c3ccc(OC)cc3)=CC2=C(Br)C1=O (stereo unspecified)	80.2	.	.
COc1ccc2cc1Oc1ccc(cc1)C[C@H]1c3c(cc4c(c3Oc3cc5c(cc3OC)CCN(C)[C@@H]5C2)OCO4)CCN1C	49.2	.	.
Nc1ccc2nn(-c3ccc(F)cc3)nc2c1	87.9	.	.
O=[N+]([O-])c1ccc(O)c(C=Nc2cccc3ccccc23)c1	87.5	.	.
SMILES	Apaf-1 act	Rh110 interf act	Apaf-1 act conf	others
Cc1cc(C)c(S(=O)(=O)/N=C2/C=C(SCC(=O)O)C(=O)c3ccccc32)cc1C	72.4	.	.
O=C(c1ccccc1)N1CCCC(c2ccc(Cl)cc2)=N1	-41.5*	18.9	15.4
C[C@H](CO)N1C[C@H](C)[C@@H](CN(C)Cc2ccc(Oc3ccccc3)cc2)Oc2c(NC(=O)C3CC3)cccc2C1=O	43.4	.	.
O=C(NC1CCCC1)c1ccc2nc(-c3ccco3)c(-c3ccco3)nc2c1	44.5	.	.
COc1cc(/C=C/C(=O)OCC(=O)Nc2ccc(C)cc2[N+](=O)[O-])ccc1O	-93.7*	-2.0	-37.1
Cc1cccc(N(Cc2ccccc2)C(=O)C2CCN(C(=O)c3ccccc3C)CC2)c1	48.5	.	.
CCOC(=O)C1=NNC2C(=O)N(C3CCCCC3)C(=O)C12 (stereo unspecified)	-79.4*	-6.5	6.9
Cc1ccc(-n2c(O)c(/C=N/Nc3ccc(S(=O)(=O)N4CCOCC4)cc3[N+](=O)[O-])c3ccccc3c2=O)c(C)c1	50.7	.	.
CC(C)c1ccccc1OCC(=O)N(C)CC(=O)Nc1ccc(F)cc1	-504.5*	-1.9	8.8
CCCCc1c(C)c(C#N)c2[nH]c3ccccc3n2c1=O	45.3	.	.
Nc1ccc(O)c2ccccc12	67.7	.	.
O=C(Nc1ccc(-c2cccc(F)c2)cc1)C1CCCN(Cc2ccccn2)C1 (stereo unspecified)	40.1	.	.
CCCCN=Cc1c(C)[nH]n(-c2ccccc2)c1=S	-80.0*	0.8	11.7
COc1ccc(NS(=O)(=O)c2cc(C(=O)N3CCC3)ccc2C)cc1	47.5	.	.
COC(=O)C(CCCCNC(=O)c1ccc([N+](=O)[O-])cc1)NC(=O)c1ccc([N+](=O)[O-])cc1 (stereo unspecified)	-48.0*	8.1	12.7
CC1(C(=O)NC2CCCC2)CCC(=O)N1Cc1ccccc1Cl (stereo unspecified)	-105.6*	-7.9	8.9
CN(C)c1cc(Cl)c2nonc2c1N	94.4	.	.
C#CCOCCOCCOCCNc1nc(N2CCN(C(=O)CCCCCCCCCCNC(=O)Cn3cc(CCCCCN)nn3)CC2)nc(N2CCN(C(=O)CCCCCCCCCCNC(=O)[C@@H](CCSC)n3cc(CCO)nn3)CC2)n1	72.2	.	.
COc1ccc(/C=C/C(=O)Nc2cc(C)nn2-c2nc3ccccc3[nH]2)cc1	-56.2*	11.4	14.5
Cn1c(SCC(=O)NNC(=O)c2ccccc2)nnc1C(F)(F)F	-96.9*	-1.6	7.6
NC(N)=Nc1cc2ccccc2c2ccccc12	76.8	.	.
CC[C@@H](C)[C@@H]1CN([C@@H](CN2CCC[C@H]2CN2C(N)=NC[C@H]2C(C)C)C(C)C)C(=N)N1CCc1ccc(Cl)c(Cl)c1	51.0	.	.
O=C(N/N=C/c1c(F)cccc1Cl)C1CC1	-141.5*	-3.9	7.8
C#CCOCCOCCOCCNc1nc(N2CCN(C(=O)CCCCCCCCCCNC(=O)[C@H](CCCCN)n3cc(C)nn3)CC2)nc(N2CCN(C(=O)CCCCCCCCCCNC(=O)[C@H](CCCN=C(N)N)n3cc(C[C@@H](C)CC)nn3)CC2)n1	74.5	.	.
COc1ccc(CN(C)C(=O)c2ccc(OCC(=O)Nc3cccc(C(F)(F)F)c3)c(OC)c2)c(OC)c1	44.9	.	.
SMILES	Apaf-1 act	Rh110 interf act	Apaf-1 act conf	others
O=S(=O)(c1ccc(F)cc1)N1CCN(S(=O)(=O)c2ccc3c(c2)OCCO3)CC1	-217.4*	0.3	12.7
CC(C)(C)c1ccc(C(=O)NNC(=S)NCc2ccco2)cc1	-40.6*	6.5	14.2
CCC(C)Nc1ccc(NC(C)CC)cc1 (stereo unspecified)	42.7	.	.
COc1ccc(-c2nc(-c3ccc(Br)o3)no2)cc1OC	-45.3*	6.9	17.0
COc1cc2c(cc1OC)C(c1ccc(-c3ccc(Cl)c(Cl)c3)o1)=NCC2	41.5	.	.
Cn1c(C(=O)NCCN2CCCCCC2)cc2c(=O)n(C)c3ccccc3c21	43.0	.	.
Cc1cc2cc(CNC(=O)c3ccc(S(=O)(=O)N4CCCCC4)cc3)ccc2n1C	53.3	.	.
Cc1cc2nn(-c3ccc(Cl)cc3)nc2cc1N	49.5	.	.
CC(=O)N(C1=C(N)C(=O)c2ccccc2C1=O)c1ccccc1	67.4	.	.
CCN(CC)c1ccc(S(=O)(=O)N2CCCCC2)cc1NC(=O)C1CSC2(C)CCC(=O)N12 (stereo unspecified)	51.0	.	.
